Source: ChEMBL document CHEMBL4390678, “Structure-Activity Relationship of Purine and Pyrimidine Nucleotides as Ecto-5'-Nucleotidase (CD73) Inhibitors” (J Med Chem, 2019)
pEC50, pIC50, pKi: −log10 of the molar value. Activity calls are given as the source filed them. The rule behind the calls is not given here.

Columns and labels:
Homo sapiens [1] = species: Homo sapiens; assay: Inhibition of cytosolic nucleotidase in MaMel.65-CD73 cell cytosolic extract (unknown origin) at 5 mM using AMP as substrate preincubated for 5 mins followed by substrate addition and measured after 60 mins in presence of levamisole by malachite green oxalate dye based colorimetric method relative to control
Outline: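 Cytosolic extract (15.25 µg) from CRISPR CD73-knockout melanoma cells in 50 mM Tris pH 7.0, 100 mM KCl, 5 mM MgCl2. […] Released phosphate read by malachite green/molybdate absorbance at 600 nm. Levamisole 1 mM plus NaF 5 mM as positive control; three independent experiments in duplicate.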

5'-nucleotidase [2] = biological target: T1, 5'-nucleotidase (Rattus norvegicus, UniProt P21588); assay: Inhibition of recombinant rat C-terminal His-tagged soluble form of CD73 expressed in baculovirus infected Sf9 insect cells using [2,8-3H]AMP as substrate measured after 25 mins by scintillation counting method
T1 sequence (P21588 whole entry): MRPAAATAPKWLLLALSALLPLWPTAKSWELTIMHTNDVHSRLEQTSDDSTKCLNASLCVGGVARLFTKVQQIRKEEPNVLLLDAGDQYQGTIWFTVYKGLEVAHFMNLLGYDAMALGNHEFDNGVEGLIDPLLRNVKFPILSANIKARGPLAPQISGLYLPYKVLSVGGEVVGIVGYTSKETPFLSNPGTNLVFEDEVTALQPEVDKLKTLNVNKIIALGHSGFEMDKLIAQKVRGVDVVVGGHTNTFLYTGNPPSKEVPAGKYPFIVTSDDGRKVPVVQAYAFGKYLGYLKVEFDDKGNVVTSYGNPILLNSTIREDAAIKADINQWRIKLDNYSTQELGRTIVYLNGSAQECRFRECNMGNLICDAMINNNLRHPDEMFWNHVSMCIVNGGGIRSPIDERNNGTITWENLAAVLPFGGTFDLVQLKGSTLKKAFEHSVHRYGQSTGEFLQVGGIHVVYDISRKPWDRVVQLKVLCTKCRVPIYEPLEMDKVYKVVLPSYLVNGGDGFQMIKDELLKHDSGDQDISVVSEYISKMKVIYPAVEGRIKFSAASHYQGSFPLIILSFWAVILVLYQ
Outline: (§1)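 Enzyme is soluble rat CD73 from Sf9 cells, 1.63 ng per vial, in 25 mM Tris, 140 mM NaCl, 25 mM NaH2PO4, pH 7.4. […] Stopped by LaCl3 precipitation and GF/B filtration, then counted. Each compound first screened at 1 µM.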

5'-nucleotidase [3] = biological target: T2, 5'-nucleotidase (Homo sapiens, UniProt P21589); assay: Inhibition of CD73 in human tonsils at 100 nM using AMP as substrate preincubated for 30 mins followed by substrate addition and measured after 45 mins by lead nitrate-based histochemical analysis
Outline: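 Tonsil cryosections pre-incubated 30 min in Trizma-maleate sucrose buffer (pH 7.4) with 2 mM levamisole and inhibitor. […] Deposit developed with 0.5% (NH4)2S and quantified as grayscale mean pixel intensity of five germinal centers versus control (ANOVA, Dunnett).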

[4] = biological target: T3, 5'-nucleotidase (Rattus norvegicus) (UniProt P21588); assay: Inhibition of recombinant rat C-terminal His-tagged soluble form of CD73 expressed in baculovirus infected Sf9 insect cells at 1 uM using [2,8-3H]AMP as substrate measured after 25 mins by scintillation counting method relative to control; outline: as §1
T3 sequence (whole entry): T1 sequence (P21588 whole entry)

P2Y purinoceptor 6 [5] = biological target: T4, P2Y purinoceptor 6 (Homo sapiens, UniProt Q15077); assay: Agonist activity at human P2Y6 receptor expressed in human 1321N1 cells assessed as induction of calcium mobilization by calcium-4 dye based FLIPR assay; type: functional, cell-based
Homo sapiens [6] = species: Homo sapiens; assay: Inhibition of cytosolic nucleotidase in MaMel.65-CD73 cell cytosolic extract (unknown origin) at 100 uM using AMP as substrate preincubated for 5 mins followed by substrate addition and measured after 60 mins by malachite green oxalate dye based colorimetric method relative to control
Outline: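 Cytosolic extract of CRISPR CD73-knockout MaMel.65 melanoma cells, 15.25 µg, in 50 mM Tris pH 7.0 with 100 mM KCl and 5 mM MgCl2. […] After 60 min, heat-stopped at 95°C. Released phosphate read with malachite green/molybdate at 600 nm. Levamisole 1 mM plus NaF 5 mM served as positive control. Three experiments in duplicate.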

5'-nucleotidase [7] = biological target: T2, 5'-nucleotidase; assay: Inhibition of CD73 in human MDA-MB-231 cell membranes using [2,8-3H]AMP as substrate measured after 25 mins by scintillation counting method
Outline: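 MDA-MB-231 membranes (7.4 ng protein per vial) in 25 mM Tris, 140 mM NaCl, 25 mM NaH2PO4, pH 7.4. […] Stopped with cold LaCl3/acetate buffer pH 4.0 and filtered on GF/B. Background-subtracted and normalized to the uninhibited control.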

P2Y purinoceptor 14 = biological target: T5, P2Y purinoceptor 14 (Homo sapiens, UniProt Q15391); assay: (§2) Displacement of 6-Amino-9-(2-carboxy-4-((6-(4-(4-(4-(4-(3-carboxy-6-(4-(trifluoromethyl)phenyl)-naphthalen-1-yl)phenyl)piperidin-1-yl)butyl)-1H-1,2,3-triazol-1-yl)hexyl)carbamoyl)-phenyl)-3-iminio-5-sulfo-3H-xanthene-4-sulfonate from recombinant human P2Y14 receptor expressed in CHO cells preincubated for 30 mins followed by tracer addition and measured after 30 mins by flow cytometry; type: cell-based
T5 sequence (Q15391 whole entry): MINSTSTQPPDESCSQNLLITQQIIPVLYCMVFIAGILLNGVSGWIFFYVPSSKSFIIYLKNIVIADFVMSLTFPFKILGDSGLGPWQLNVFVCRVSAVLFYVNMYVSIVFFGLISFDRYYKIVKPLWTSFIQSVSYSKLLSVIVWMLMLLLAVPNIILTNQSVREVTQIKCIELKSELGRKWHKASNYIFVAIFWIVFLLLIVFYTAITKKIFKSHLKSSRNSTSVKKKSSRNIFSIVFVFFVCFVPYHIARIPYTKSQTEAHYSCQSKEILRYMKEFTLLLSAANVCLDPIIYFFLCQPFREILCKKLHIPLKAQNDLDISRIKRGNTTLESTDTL

5'-nucleotidase [8] = biological target: T2, 5'-nucleotidase; assay: Inhibition of recombinant human C-terminal His-tagged soluble form of CD73 expressed in baculovirus infected Sf9 insect cells using [2,8-3H]AMP as substrate measured after 25 mins by scintillation counting method
Outline: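 Soluble human CD73 lacking the GPI signal, with a C-terminal 6xHis tag, secreted from baculovirus-infected Sf9 cells and purified on Ni-NTA; 0.365 ng per vial. […] Product separated by lanthanum chloride precipitation and filtration, then scintillation counted.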

P2Y purinoceptor 6 [9] = biological target: T4, P2Y purinoceptor 6; assay: Agonist activity at human P2Y6 receptor expressed in human 1321N1 cells assessed as induction of calcium mobilization at 3 uM by calcium-4 dye based FLIPR assay relative to control; type: functional, cell-based
[10] = biological target: T6, P2Y purinoceptor 14 (Homo sapiens) (UniProt Q15391); assay: as §2, with “cells at 3 uM” for “cells”; type: cell-based
T6 sequence (whole entry): T5 sequence (Q15391 whole entry)

5'-nucleotidase [11] = biological target: T2, 5'-nucleotidase; assay: Inhibition of CD73 in human tonsils using AMP as substrate preincubated for 30 mins followed by substrate addition and measured after 45 mins by lead nitrate-based histochemical analysis
Outline: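 Human tonsil cryosections pre-incubated 30 min in Trizma-maleate sucrose buffer (40 mM Trizma maleate, 0.25 M sucrose, pH 7.4) with 2 mM levamisole plus inhibitor at 1, 10 or 100 nM. […] Pi deposit developed with 0.5% (NH4)2S. Read-out is mean grayscale pixel intensity of five matched germinal centers versus untreated control. One-way ANOVA with Dunnett's test.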

Homo sapiens [12] = species: Homo sapiens; settings: 1 mM

T2 sequence (P21589 whole entry): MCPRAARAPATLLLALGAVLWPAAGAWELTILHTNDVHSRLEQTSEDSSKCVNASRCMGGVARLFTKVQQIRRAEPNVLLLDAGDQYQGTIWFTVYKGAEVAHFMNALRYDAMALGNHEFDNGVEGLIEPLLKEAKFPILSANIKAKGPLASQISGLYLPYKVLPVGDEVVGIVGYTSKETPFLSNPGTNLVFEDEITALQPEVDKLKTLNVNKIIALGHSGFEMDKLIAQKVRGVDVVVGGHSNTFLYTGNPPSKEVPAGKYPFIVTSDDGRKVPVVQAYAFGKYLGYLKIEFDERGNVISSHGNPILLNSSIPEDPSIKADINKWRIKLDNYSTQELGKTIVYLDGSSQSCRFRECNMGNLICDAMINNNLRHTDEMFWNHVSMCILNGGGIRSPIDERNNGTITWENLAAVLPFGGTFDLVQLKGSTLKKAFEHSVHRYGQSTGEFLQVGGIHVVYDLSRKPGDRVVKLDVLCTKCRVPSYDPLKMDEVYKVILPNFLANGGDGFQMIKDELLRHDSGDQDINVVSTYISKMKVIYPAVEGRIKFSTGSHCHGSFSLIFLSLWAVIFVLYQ
T4 sequence (Q15077 whole entry): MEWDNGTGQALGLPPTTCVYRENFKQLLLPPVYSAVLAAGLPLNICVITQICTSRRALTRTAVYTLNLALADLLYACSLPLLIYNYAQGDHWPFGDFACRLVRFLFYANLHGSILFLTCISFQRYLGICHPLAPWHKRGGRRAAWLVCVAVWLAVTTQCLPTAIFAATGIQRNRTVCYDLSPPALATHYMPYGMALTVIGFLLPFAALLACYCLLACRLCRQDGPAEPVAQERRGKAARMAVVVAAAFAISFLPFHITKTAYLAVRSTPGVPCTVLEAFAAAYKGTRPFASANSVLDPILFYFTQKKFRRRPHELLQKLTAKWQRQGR

Row | SMILES | inhibition (Homo sapiens [1]) [%] | pKi (5'-nucleotidase [2]) | inhibition (5'-nucleotidase [3]) | inhibition [4] [%] | pEC50 (P2Y purinoceptor 6 [5]) | inhibition (Homo sapiens [6]) [%] | pKi (5'-nucleotidase [7]) | pIC50 (P2Y purinoceptor 14) | pKi (5'-nucleotidase [8]) | Activity (P2Y purinoceptor 6 [9]) [%] | inhibition [10] | inhibition (5'-nucleotidase [11]) | inhibition (Homo sapiens [12]) [%]
1 | [F-].[Na+] | 70 | – | – | – | – | – | – | – | – | – | – | – | –
2 | Nc1ncnc2c1ncn2[C@@H]1O[C@H](COP(=O)(O)CP(=O)(O)O)[C@@H](O)[C@H]1O [PHOSPHOMETHYLPHOSPHONIC ACID ADENOSYL ESTER] | – | 6.78 | Active | > 50 | – | – | – | – | – | – | – | – | –
3 | O=C(Nc1ccn([C@@H]2O[C@H](COP(=O)(O)CP(=O)(O)O)[C@@H](O)[C@H]2O)c(=O)n1)c1ccccc1 | – | 7.86 | – | > 50 | 5.86 | -3 | 8.25 | 5.18 | 8.34 | – | – | – | –
4 | Cn1c(=NOCc2ccccc2)ccn([C@@H]2O[C@H](COP(=O)(O)CP(=O)(O)O)[C@@H](O)[C@H]2O)c1=O | – | 8.44 | – | > 50 | < 5.52 | -2 | 8.10 | < 5.52 | – | 3.6 | inactive | Dose-dependent effect | –
5 | c1ccc([C@H]2CN3CCSC3=N2)cc1 | – | – | – | – | – | – | – | – | – | – | – | – | 70
6 | O=c1[nH]c(=O)n([C@@H]2O[C@H](COP(=O)(O)CP(=O)(O)O)[C@@H](O)[C@H]2O)cc1F | – | 7.83 | – | > 50 | 6.69 | 4 | 8.35 | 6.44 | 8.27 | – | – | – | –
